Screening results: PubChem BioAssay, Sanford-Burnham Center for Chemical Genomics
CSN inh: blocks human CSN-mediated cullin deneddylation | Q92905 | Purified CSN, SCF-Nedd8-OG deneddylation, fluorescence polarization | inhibition, % at 12.5 µM | 0.38% of 360,000 active;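 active = pattern-corrected inhibition above about 35%, with an unprinted fluorescence ratio check between 0.5 and 1.5, limit read from the data, passing the limit was not always enough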
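Material: human Csn5 produced in HEK293T cells; Input: enzyme 0.24 nM; Reagent: SCFSkp2-Nedd8OG substrate at 10 nM final; Dosing: 12.5 µM compound; Incubation: 90 min reaction at room temperature; Detection: fluorescence polarization of the substrate; Evaluation: % inhibition of substrate cleavage by Csn5; Control set: substrate-only high control, full reaction low control.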
SKN-1 block: inhibitors of C. elegans SKN-1. C. elegans VP596 Pgst-4::GFP/RFP ratio, acrylamide-induced, 24 h. inhibition, % at 21.8 µM. 0.49% of 360,000 active;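 active = interference check ratio from 0.5 to 1.5 plus GFP to RFP signal ratio inhibition reaching or exceeding a fixed threshold, cut at about 30% in these data, passing the limit was not always enough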
MT1-MMP act inh: blocks activation of human MT1-MMP; HT1080 RFP-PRO-GFP cells, GFP/RFP ratio fluorescence, overnight; percent of plate control window, DMSO zero; GFP/RFP ratio change, % at 20 µM; 0.061% of 360,000 active; AID 651647;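 active = GFP/RFP ratio change of at least 30% with cell ATP level not reduced by more than half and red fluorescence within 50% of control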
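Read-out: GFP/RFP fluorescence ratio; Test system: RFP-PRO-GFP reporter HT1080 cells; Compound dosing: single-point 20 µM compound, 1% DMSO; Times: overnight compound exposure at 37 °C.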
DNMT1 inh: DNMT1 (human) enzyme inhibition | P26358 | DNMT1 molecular beacon, Hinp1I cleavage, fluorescence | inhibition (reported as % activation of signal), % at 10 µM | 0.83% of 360,000 active; in the data active = inhibition above about 50%
Target sequence (P26358 504-1616 limits assumed): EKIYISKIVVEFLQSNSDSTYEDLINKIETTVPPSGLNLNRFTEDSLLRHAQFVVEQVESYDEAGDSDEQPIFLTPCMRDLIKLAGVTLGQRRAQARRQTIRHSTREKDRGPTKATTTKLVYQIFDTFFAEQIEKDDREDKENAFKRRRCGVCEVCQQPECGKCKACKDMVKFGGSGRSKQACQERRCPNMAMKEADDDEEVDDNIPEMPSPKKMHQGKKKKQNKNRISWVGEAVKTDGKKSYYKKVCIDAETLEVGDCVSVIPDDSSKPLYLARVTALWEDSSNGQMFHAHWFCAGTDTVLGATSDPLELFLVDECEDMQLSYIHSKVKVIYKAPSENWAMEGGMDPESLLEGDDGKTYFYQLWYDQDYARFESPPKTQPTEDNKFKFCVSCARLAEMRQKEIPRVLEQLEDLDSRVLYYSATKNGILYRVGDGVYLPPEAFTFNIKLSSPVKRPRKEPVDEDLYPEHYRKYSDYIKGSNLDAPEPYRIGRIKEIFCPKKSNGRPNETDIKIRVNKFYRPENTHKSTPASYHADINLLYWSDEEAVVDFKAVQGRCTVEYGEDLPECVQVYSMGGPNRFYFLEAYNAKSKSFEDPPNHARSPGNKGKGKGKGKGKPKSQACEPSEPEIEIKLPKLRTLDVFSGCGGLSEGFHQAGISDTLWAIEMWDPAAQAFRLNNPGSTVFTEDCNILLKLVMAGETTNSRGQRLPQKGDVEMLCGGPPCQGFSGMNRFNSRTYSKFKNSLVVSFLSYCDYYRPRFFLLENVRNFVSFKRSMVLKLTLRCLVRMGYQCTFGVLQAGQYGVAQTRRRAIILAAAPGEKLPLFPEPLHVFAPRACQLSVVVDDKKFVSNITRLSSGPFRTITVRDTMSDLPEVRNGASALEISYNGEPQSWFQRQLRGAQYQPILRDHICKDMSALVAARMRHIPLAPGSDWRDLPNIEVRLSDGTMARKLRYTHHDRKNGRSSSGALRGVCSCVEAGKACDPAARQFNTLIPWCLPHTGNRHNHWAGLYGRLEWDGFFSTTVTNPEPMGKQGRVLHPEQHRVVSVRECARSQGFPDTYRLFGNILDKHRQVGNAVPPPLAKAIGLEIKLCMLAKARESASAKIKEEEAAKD
Rpn11 block: inhibitors of human proteasome Rpn11; inhibition, % at 20 µM; AID 588493; O00487; 0.59% of 360,000 active; human 26S proteasome, Ub4-pepOG fluorescence polarization; 20S core pre-blocked with epoxomicin;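 active = inhibition at 20 µM, scaled to each plate's controls, above about 33%, limit read from the data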
SUMO1-SIM PPI: modulators of human SUMO1-mediated protein-protein interactions | P63165 | SUMO1 binding to a labelled peptide, TR-FRET, 1 h | inhibition, % at 20 µM | 0.33% of 360,000 active; in the data active = inhibition above about 37%
DNMT1 inh conf: DNMT1 inhibition confirmation, single concentration; shares compounds with DNMT1 inh; DNMT1 molecular beacon HinP1I cleavage, fluorescence; inhibition, % at 10 µM; 8% of 2,300 active; AID 602385;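 active = average inhibition of at least 30% in the single-concentration confirmation test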
DNMT1 interf: beacon fluorescence artifact counter-screen | shares compounds with DNMT1 inh | DNMT1 molecular beacon spectral interference counterscreen, fluorescence 485/520 | activation (fluorescence interference), % at 10 µM | 1% of 2,300 active;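 active = activation of at least 30% at 10 µM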;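 also: DNMT1 catalytic domain with a HinP1I cleavage step and a FAM/dabcyl DNA beacon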
Of the large screens only hits and unclear results are named; the others gave an inactive call (follow-up assays come after a bar, where shown). Shown are actives, neighbours in structure and some others; about 2.3% of the full set was active somewhere.

Cc1ccccc1NC(=O)Cn1c(O)c(N=NC(=O)c2ccccc2O)c2ccccc21	DNMT1 inh 91 | DNMT1 inh conf inactive | DNMT1 interf inactive
CCN(CC)c1ccc2cc(C=O)c(=O)oc2c1	DNMT1 inh 71 (not shown: Rpn11 block) | DNMT1 inh conf 39 | DNMT1 interf 59
CCOc1ccc(C(=O)N/N=C/c2ccc(-c3ccc(S(=O)(=O)Nc4ncccn4)cc3)o2)cc1	none
O=[N+]([O-])c1ccc(/C=N/Nc2nc(-c3ccccc3)c3cc(Br)ccc3n2)o1	DNMT1 inh 51 | DNMT1 inh conf inactive | DNMT1 interf inactive
CCOc1ccc(NC(=O)CCS(=O)(=O)c2ccc(Br)cc2)cc1	DNMT1 inh 84, SUMO1-SIM PPI 48 | DNMT1 inh conf inactive | DNMT1 interf inactive
Cc1ccc(NC(=O)CSc2nnc(-c3ccco3)c(-c3ccco3)n2)cc1	DNMT1 inh 92 | DNMT1 inh conf inactive | DNMT1 interf inactive
CN1C2C=CC(=O)C1C1C(=O)N(c3ccccc3)C(=O)C12 (stereo not drawn)	none
CC(=O)N[C@@H]1C=C[C@@H](CC(=O)NCc2ccc(Cl)cc2)O[C@@H]1CO	none (no result: DNMT1 inh, Rpn11 block)
C=CCn1c(C)cc(C(=O)Cn2ncc(Cl)c(Cl)c2=O)c1C	DNMT1 inh 103 | DNMT1 inh conf inactive | DNMT1 interf inactive
O=C(COc1ccccc1)NC(=S)Nc1cccc2c(O)cccc12	none
Cc1cccc(C(=O)Nc2ccc(C(=O)N/N=C/c3ccco3)cc2)c1	DNMT1 inh 72 | DNMT1 inh conf inactive | DNMT1 interf inactive
Nc1ccc(Oc2ncccn2)c(Cl)c1	none
Cc1ccccc1NC(=O)CN1C(=O)S/C(=C\c2cccn2-c2cccc(C(=O)O)c2)C1=O	DNMT1 inh 66 | DNMT1 inh conf inactive | DNMT1 interf inactive
CC(=O)NCCCNC(=S)NCCCN(Cc1ccc(Cl)cc1)c1ccc(Br)cn1	none
Cc1ccc(Cc2cnc(NC(=O)/C(C#N)=C/c3ccc(-c4ccc([N+](=O)[O-])cc4)o3)s2)cc1	DNMT1 inh 51.7 | DNMT1 inh conf inactive | DNMT1 interf inactive
CCCCN(C(=O)Cn1ncc(Cl)c(Cl)c1=O)c1c(N)n(CC(C)C)c(=O)[nH]c1=O	DNMT1 inh 61 | DNMT1 inh conf inactive | DNMT1 interf inactive
CCCCc1c(C)nc2ccc(OC)cc2c1SCCC(=O)O	DNMT1 inh 66 | DNMT1 inh conf inactive | DNMT1 interf inactive
O=C(N/N=C/c1cc(Br)c(O)c(Br)c1)c1cccc(C(F)(F)F)c1	DNMT1 inh 73.6 | DNMT1 inh conf inactive | DNMT1 interf inactive
Cc1cccc(CSc2ncnc3ccccc23)c1	none
CC(=O)Nc1c(Br)cc2c(c1Br)Cc1cc(Br)ccc1-2	none
COc1ccc(-n2nc(C(=O)NCC(=O)Nc3cccc(Cl)c3)c3ccccc3c2=O)cc1OC	DNMT1 inh 59.8 | DNMT1 inh conf inactive | DNMT1 interf inactive
O=C(CSc1nc2c(cnn2-c2ccccc2)c(=O)[nH]1)N1CCCCC1	none
CCc1nc2c(OCCc3cccc(OC)c3)cccn2c1N(C=O)Cc1ccc(OC)cc1	none
CC1CCN(S(=O)(=O)c2ccc(NC(=O)Cn3nnc(-c4ccccc4)n3)cc2)CC1	DNMT1 inh 56 | DNMT1 inh conf inactive | DNMT1 interf inactive
Cc1cccn2c(=O)c3cc(C(=O)NCCC4=CCCCC4)n(C)c3nc12	DNMT1 inh 59.1 | DNMT1 inh conf inactive | DNMT1 interf inactive
COc1cccc(CNC(=O)Cc2ccc(Br)cc2)c1	DNMT1 inh 70 | DNMT1 inh conf inactive | DNMT1 interf inactive
Cc1ccc(C(=O)NCCNc2nc3cc(C)c(C)cc3cc2C)cc1	DNMT1 inh 55.8 | DNMT1 inh conf inactive | DNMT1 interf inactive
N/C(CSc1ccc(Cl)cc1)=N\S(=O)(=O)c1ccc(Cl)cc1	DNMT1 inh 73 | DNMT1 inh conf inactive | DNMT1 interf inactive
CCCCn1nnnc1C(c1ccccc1)N1CCCN(Cc2ccc(F)cc2)CC1 (stereo not drawn)	none (no result: DNMT1 inh, Rpn11 block)
Cc1cnc(NC(=O)c2ccc(-c3ccc([N+](=O)[O-])cc3)o2)s1	none
O=C(CCCN1C(=O)/C(=C/c2ccccc2)SC1=S)Nc1ccc(C(=O)O)c(O)c1	none
O=C1C(Cl)=C(N2CCCC2)C(=O)N1c1ccc(F)cc1	DNMT1 inh 72 | DNMT1 inh conf inactive | DNMT1 interf inactive
O=C(CCS(=O)(=O)c1ccc(Br)cc1)NC1CCCC1	DNMT1 inh 56 | DNMT1 inh conf inactive | DNMT1 interf inactive
Cc1ccsc1/C=C1\Oc2cc(O)ccc2C1=O	none
COc1cccc(NC(=O)CSc2nnc(-c3ccco3)c(-c3ccco3)n2)c1	DNMT1 inh 87 | DNMT1 inh conf inactive | DNMT1 interf inactive
CC1=C(C(=O)N2CCCCCC2)CC(CC(=O)NC2CCCCC2)C(=O)N1Cc1ccc(F)cc1 (stereo not drawn)	none (no result: DNMT1 inh, Rpn11 block)
COC(=O)[C@]12CCCCC=C1N(Cc1ccco1)C(=O)[C@H](CC(=O)N1CCOCC1)C2	none (no result: DNMT1 inh, Rpn11 block)
O=C(C[C@H]1C/C=C\C[C@@H](Cc2ccc(F)cc2)C(=O)O[C@@H](c2ccccc2)CNC1=O)N[C@@H](CO)Cc1ccccc1	none
COc1ccc(Cc2nc3ccc(C(=O)NCCSC)cc3o2)cc1	DNMT1 inh 54.8 | DNMT1 inh conf inactive | DNMT1 interf inactive
CC(C)(C)NC(=O)C(c1ccc(C(F)(F)F)cc1)n1c(=O)c(-c2ccco2)nc2ccccc21 (stereo not drawn)	none (no result: DNMT1 inh, Rpn11 block)
COc1cccc(C(O)c2ncc(-c3cccc4ccccc34)[nH]2)c1 (stereo not drawn)	none
Cc1noc(C)c1CCC(=O)NC1CCCN(Cc2ccc(CC(C)C)cc2)C1 (stereo not drawn)	DNMT1 inh 52.8 | DNMT1 inh conf inactive | DNMT1 interf inactive
CCCCn1nnnc1C(c1ccccc1)N1CCN(c2cccc(C)c2C)CC1 (stereo not drawn)	none (no result: DNMT1 inh, Rpn11 block)
Cc1occc1C(=O)NCc1cccc(CNC(=O)c2ccoc2C)c1	DNMT1 inh 51.0 | DNMT1 inh conf inactive | DNMT1 interf inactive
O=C(O)CSc1ncnc2sc(-c3ccccc3)cc12	none
